Reference: ChEMBL document CHEMBL4265867, “Affinity-based small fluorescent probe for NAD(P)H:quinone oxidoreductase 1 (NQO1). Design, synthesis and pharmacological evaluation” (Eur J Med Chem, 2017)
Active and inactive are the calls of the source. The rule behind the calls is not given here.

Key:
[1] = molecular target: T1, NAD(P)H dehydrogenase [quinone] 1 (Homo sapiens, UniProt P15559); assay: Inhibition of recombinant human NQO1 assessed as reduction in oxidation of NADPH to NADP+ using b-lap as substrate and NADPH in presence of 0.14% (w/v) BSA
[2] = molecular target: T1, NAD(P)H dehydrogenase [quinone] 1; assay: Binding affinity to NQO1 in human A549 cells at 10 uM incubated for 10 mins by DAPI staining based fluorescence microscopy imaging; assay type: cell-based
How it was run: (§1)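 A549 cells were rinsed with serum-free medium. Probe, from a 10 mM DMSO stock diluted in serum-free medium, was applied at 10 or 50 μM for 10 min at 37 °C, then washed off. For the inhibition condition, 10 μM DIC was co-incubated with the probe under the same conditions. Nuclei were stained with DAPI and cells imaged by laser scanning confocal microscopy.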

[3] = molecular target: T1, NAD(P)H dehydrogenase [quinone] 1; assay: Binding affinity to NQO1 in human A549 cells at 50 uM incubated for 10 mins in presence of 10 uM DIC by DAPI staining based fluorescence microscopy imaging; assay type: cell-based; how it was run: as §1
[4] = molecular target: T1, NAD(P)H dehydrogenase [quinone] 1; assay: Binding affinity to recombinant human NQO1 by fluorescence polarization competition assay
How it was run: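 Fluorescence polarization was read at 485 nm excitation and 535 nm emission in HEPES buffer. Free-probe mP was first measured over a range of probe concentrations without protein. For competition, wells held varying probe concentrations with NQO1 added from a 100 nM solution. IC50 was taken from a plot of % inhibition against concentration.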

[5] = molecular target: T1, NAD(P)H dehydrogenase [quinone] 1; assay: Binding affinity to NQO1 in human A549 cells at 50 uM incubated for 10 mins by DAPI staining based fluorescence microscopy imaging; assay type: cell-based; how it was run: as §1
[6] = molecular target: T1, NAD(P)H dehydrogenase [quinone] 1; assay: Binding affinity to NQO1 in human A549 cells at 10 uM incubated for 10 mins in presence of 10 uM DIC by DAPI staining based fluorescence microscopy imaging; assay type: cell-based; how it was run: as §1

IC50 [1]: 980 nM | Activity [2]: Active | Activity [3]: inactive | EC50 [4]: 2950 nM | Activity [5]: Active | Activity [6]: inactive
SMILES: O=C1OC2(c3ccc(O)cc3Oc3cc(O)ccc32)c2ccc(NC(=S)NCCCCCCOc3ccc(/C=C/C(=O)c4c(O)c5ccccc5oc4=O)cc3)cc21
